Experimental data of several laboratories.
In brackets after ≈: the same amount, converted by molar mass.
Organism: Pichia kudriavzevii

Structure (SMILES)	observed	technique	strain	time	measurement	value
Fc1ccc(C2(Cn3cncn3)CO2)c(F)c1 (stereo not shown)	microbial growth	broth dilution	ATCC6258	48 h	MIC	> 31.3 µg/mL
CCCCCOc1c(OC)cc(NC(C)CCCNC(=O)C(N)CC(C)C)c2nc(C(C)(C)C)ccc12 (stereo not shown)	microbial killing	–	ATCC6258	–	MFC	10 µg/mL (≈ 19.4 µM)
OC(Cn1cncn1)(Cn1cncn1)c1ccc(F)cc1F	microbial growth	broth dilution	–	24 h	MIC90	256 µg/mL (≈ 836 µM)
C[C@@H]1[C@H](O)[C@@H](C)/C=C/C=C/C=C/C=C/C=C/C=C/C=C/[C@H](O[C@@H]2O[C@H](C)[C@@H](O)[C@H](N)[C@@H]2O)C[C@@H]2O[C@](O)(C[C@@H](O)C[C@@H](O)[C@H](O)CC[C@@H](O)C[C@@H](O)CC(=O)O[C@H]1C)C[C@H](O)[C@H]2C(=O)O	microbial growth	–	ATCC6258	–	IC50	0.54 µg/mL (≈ 0.584 µM)
CCCCCCOc1c(OC)cc(NC(C)CCCNC(=O)C(N)Cc2cnc[nH]2)c2nc(C(C)(C)C)ccc12 (stereo not shown)	microbial killing	–	ATCC6258	–	MFC	> 20 µg/mL
OC(CN1CCOCC1)(Cn1cncn1)c1ccc(F)cc1F (stereo not shown)	microbial growth	broth dilution	ATCC6258	48 h	MIC	> 31.3 µg/mL
C[C@@H]1[C@H](O)[C@@H](C)/C=C/C=C/C=C/C=C/C=C/C=C/C=C/[C@H](O[C@@H]2O[C@H](C)[C@@H](O)[C@H](N)[C@@H]2O)C[C@@H]2O[C@](O)(C[C@@H](O)C[C@@H](O)[C@H](O)CC[C@@H](O)C[C@@H](O)CC(=O)O[C@H]1C)C[C@H](O)[C@H]2C(=O)O	microbial killing	–	ATCC6258	–	MFC	1.25 µg/mL (≈ 1.35 µM)
C#CCCCCCCCCC=CCC(O)CC(O)CO (stereo not shown)	microbial growth	broth dilution	ATCC6258	–	IC50	> 8 µg/mL
CCC(C)n1ncn(-c2ccc(N3CCN(c4ccc(OCC5COC(Cn6cncn6)(c6ccc(Cl)cc6Cl)O5)cc4)CC3)cc2)c1=O (stereo not shown)	microbial growth	–	–	–	MIC90	0.5 µg/mL (≈ 0.709 µM)
CCCCOc1c(OC)cc(NC(C)CCCN)c2nc(C(C)(C)C)cc(C)c12 (stereo not shown)	microbial killing	–	ATCC6258	–	MFC	10 µg/mL (≈ 24.9 µM)
CC(C)C1=CC2=CC(=O)[C@H]3C(C)(C)CCC[C@]3(C)C2=C(O)C1=O	microbial growth	–	ATCC6258	–	IC50	12 µg/mL (≈ 38.2 µM)
CCCCCCOc1c(OC)cc(NC(C)CCCN)c2nc(C(C)(C)C)ccc12 (stereo not shown)	microbial growth	–	ATCC6258	–	IC50	7.16 µg/mL (≈ 17.2 µM)
CC(=O)N1CCN(c2ccc(OCC3COC(Cn4ccnc4)(c4ccc(Cl)cc4Cl)O3)cc2)CC1 (stereo not shown)	microbial growth	–	–	–	MIC90	1 µg/mL (≈ 1.88 µM)
CCCCCCCCCCCCCN1CCNCC1	microbial growth	broth dilution	ATCC6258	48 h	MIC	0.975 µg/mL
CCCCCCCCOc1c(OC)cc(NC(C)CCCN)c2nc(C(C)(C)C)ccc12 (stereo not shown)	microbial growth	–	ATCC6258	–	IC50	5.82 µg/mL (≈ 13.1 µM)
CN1CCN(CC(O)(Cn2cncn2)c2ccc(F)cc2F)CC1 (stereo not shown)	microbial growth	broth dilution	ATCC6258	48 h	MIC	15.6 µg/mL
CCCCCCOc1c(OC)cc(NC(C)CCCN)c2nc(C(C)(C)C)cc(C)c12 (stereo not shown)	microbial killing	–	ATCC6258	–	MFC	5 µg/mL (≈ 11.6 µM)
C[C@@H]1[C@H](O)[C@@H](C)/C=C/C=C/C=C/C=C/C=C/C=C/C=C/[C@H](O[C@@H]2O[C@H](C)[C@@H](O)[C@H](N)[C@@H]2O)C[C@@H]2O[C@](O)(C[C@@H](O)C[C@@H](O)[C@H](O)CC[C@@H](O)C[C@@H](O)CC(=O)O[C@H]1C)C[C@H](O)[C@H]2C(=O)O	microbial growth	broth dilution	ATCC6258	–	IC50	0.6 µg/mL (≈ 0.649 µM)
C[C@@H]1[C@H](O)[C@@H](C)/C=C/C=C/C=C/C=C/C=C/C=C/C=C/[C@H](O[C@@H]2O[C@H](C)[C@@H](O)[C@H](N)[C@@H]2O)C[C@@H]2O[C@](O)(C[C@@H](O)C[C@@H](O)[C@H](O)CC[C@@H](O)C[C@@H](O)CC(=O)O[C@H]1C)C[C@H](O)[C@H]2C(=O)O	microbial growth	–	ATCC6258	–	MIC	1.35 µM
CCCCCCCCCCCCN1CCNCC1	microbial growth	broth dilution	ATCC6258	48 h	MIC	1.95 µg/mL
OC(Cn1cncn1)(Cn1cncn1)c1ccc(F)cc1F	microbial growth	–	–	–	MIC90	64 µg/mL (≈ 209 µM)
C[C@@H]1[C@H](O)[C@@H](C)/C=C/C=C/C=C/C=C/C=C/C=C/C=C/[C@H](O[C@@H]2O[C@H](C)[C@@H](O)[C@H](N)[C@@H]2O)C[C@@H]2O[C@](O)(C[C@@H](O)C[C@@H](O)[C@H](O)CC[C@@H](O)C[C@@H](O)CC(=O)O[C@H]1C)C[C@H](O)[C@H]2C(=O)O	microbial growth	broth dilution	ATCC6258	48 h	MIC	3.9 µg/mL
C=CCCCCCCCCCCCC(O)CC(O)CO (stereo not shown)	microbial growth	broth dilution	ATCC6258	–	IC50	> 200 µg/mL
CCCCCCCCCCCCN1CCN(CC(O)(Cn2cncn2)c2ccc(F)cc2F)CC1 (stereo not shown)	microbial growth	broth dilution	ATCC6258	48 h	MIC	0.48 µg/mL
CCCCCOc1c(OC)cc(NC(C)CCCNC(=O)C(N)Cc2ccccc2)c2nc(C(C)(C)C)ccc12 (stereo not shown)	microbial growth	–	ATCC6258	–	IC50	7.37 µg/mL (≈ 13.4 µM)
